Measurements collected from several papers.
Target: Activated CDC42 kinase 1 (TNK2, Homo sapiens, UniProt Q07912)

SMILES	read-out	method	concentration	remaining binding [%]
CN(C)c1nccc(-c2cnc3ncccn23)n1	binding	–	1 µM	99
C=CC(=O)N1CCC(C(=O)NCC(=O)N2CCN(c3nc(-c4cnc(N)nc4C(F)F)nc(N4CCOCC4)n3)CC2)CC1	binding	competition with immobilised ligand	1 µM	100
O=C(NS(=O)(=O)c1ccc(NCC2CCOCC2)c([N+](=O)[O-])c1)c1ccc(N2CCN(Cc3ccc(C(F)(F)F)cc3-c3ccc(Cl)cc3)CC2)cc1Oc1cnc2[nH]ccc2c1	cell-free assay	competition with immobilised ligand	1 µM	100
C[C@@H]1CCN(c2nccc(-c3cnn4ncccc34)n2)C1	binding	–	1 µM	100
CN([C@@H]1CCc2c(CC(=O)O)c3ccccc3n2C1)S(=O)(=O)c1ccc(F)cc1	cell-free assay	competition with immobilised ligand	1 µM	100
CNC(=O)c1cc(Oc2ccc(NC(=O)Nc3ccc(Cl)c(C(F)(F)F)c3)cc2)ccn1	cell-free assay	competition with immobilised ligand	0.1 µM	100
C[C@@H]1CN(c2cc(-c3n[nH]c4ccc(OC5(C)CC5)cc34)ncn2)C[C@H](C)O1	cell-free assay	competition with immobilised ligand	0.1 µM	79
CCN(CC)Cc1cc(Nc2ccnc3cc(Cl)ccc23)ccc1O	cell-free assay	competition with immobilised ligand	0.1 µM	89
c1ccc(N2CCN(Cc3nc4ccccc4[nH]3)CC2)nc1	binding	competition with immobilised ligand	1 µM	100
O=C(c1ccc(Nc2nccc(-c3cc4ccccc4s3)n2)cc1)N1CCC(N2CCCC2)CC1	binding	competition with immobilised ligand	1 µM	62
C[C@@H](c1ccc(-n2cnc3c(N)ncnc32)cc1)N1CCc2nn(C)c(Cc3ccccc3)c2C1=O	binding	competition with immobilised ligand	0.1 µM	82
COC(=O)Nc1nc2cc(C(=O)c3ccccc3)ccc2[nH]1	cell-free assay	competition with immobilised ligand	0.1 µM	100
O=C(Nc1c[nH]nc1C(=O)NC1CCNCC1)c1cc(F)cc(F)c1	binding	competition with immobilised ligand	1 µM	100
CN(C)c1ncc(F)c(-c2cnn3ncccc23)n1	binding	–	1 µM	77
Cn1nc(C(F)(F)F)cc1-c1cnc(N2CCc3cc(S(=O)(=O)Nc4c(F)cc(Cl)cc4F)cc(N4CCCC4=O)c32)nc1	cell-free assay	competition with immobilised ligand	1 µM	100
COc1cnc(Nc2cccc(S(N)(=O)=O)c2)nc1N1CCN(c2ccccc2)C(=O)C1	binding	competition with immobilised ligand	1 µM	100

SMILES	read-out	method	concentration	remaining binding [%]
F[C@@H]1CCN(c2nccc(-c3cnn4ncccc34)n2)C1	binding	–	1 µM	79
CNCc1ccccc1-c1csc([C@@H](C)Nc2nc(C)nc3cc(OC)c(OC)cc23)c1	cell-free assay	competition with immobilised ligand	1 µM	100
CN1CC[C@H](c2c(O)cc(O)c3c(=O)cc(-c4ccccc4Cl)oc23)[C@H](O)C1	cell-free assay	competition with immobilised ligand	10 µM	74
O=C(NCCCN1CCOCC1)c1ccc(Nc2ncc(Cl)c(-c3ccc(Cl)s3)n2)cc1	binding	competition with immobilised ligand	1 µM	53
CS(=O)(=O)CCNCc1ccc(-c2ccc3ncnc(Nc4ccc(OCc5cccc(F)c5)c(Cl)c4)c3c2)o1	cell-free assay	competition with immobilised ligand	10 µM	93
CN(C)c1nccc(-c2cnn3ncccc23)n1	binding	–	1 µM	100
COc1cnc(Nc2cccc(S(N)(=O)=O)c2)nc1N1CCN(c2ccccc2)CC1	binding	competition with immobilised ligand	1 µM	97
Cc1cnn2ncc(-c3ccnc(N(C)C)n3)c2c1	binding	–	1 µM	100
Cc1cc(C)c(-n2ccn3nc(-c4cccnc4)cc23)cc1NC(=O)c1cc(C#N)cc(S(F)(F)(F)(F)F)c1	cell-free assay	competition with immobilised ligand	0.1 µM	83.6
Cc1c(-c2ccccc2)oc2c(C(=O)OCCN3CCCCC3)cccc2c1=O	cell-free assay	competition with immobilised ligand	0.1 µM	100
O=C(c1ccc(Nc2ncc(Cl)c(-c3cc4ccccc4s3)n2)cc1)N1CCC(N2CCCC2)CC1	binding	competition with immobilised ligand	1 µM	54
COc1cc2ncnc(Nc3ccc(F)c(Cl)c3)c2cc1OCCCN1CCOCC1	cell-free assay	competition with immobilised ligand	10 µM	77
N[C@@H]1CCN(c2nccc(-c3cnn4ncccc34)n2)C1	binding	–	1 µM	100
Cc1nc(Nc2ncc(C(=O)Nc3c(C)cccc3Cl)s2)cc(N2CCN(CCO)CC2)n1	cell-free assay	competition with immobilised ligand	0.1 µM	4
Cc1c(NC(=O)c2cc(C(N)=O)nc3cc(F)ccc23)c(C(F)(F)F)nn1Cc1ccc(C#N)cc1	cell-free assay	competition with immobilised ligand	1 µM	71
